From ChEMBL document CHEMBL1122783, “Synthesis of 2-(2,3-dihydro-2-oxo-1,3,4-oxadiazol-5-yl) benzo heterocycles. A novel series of orally active antiallergic agents” (J Med Chem, 1984)

What was measured:
Rattus norvegicus [1] = species: Rattus norvegicus; experiment: Concentration required to inhibit antigen-induced release of histamine (AIR) by 50% from rat peritoneal mast cells (RMC) (in vitro); format: functional, cell-based; conditions: Mast cell, read-out: I-50
Method in brief: (§1)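 Rat peritoneal mast cells passively sensitized in vitro with rat anti-ovalbumin serum; compounds dissolved in Me2SO (final 0.17%). Antigen-induced and spontaneous (no antigen) histamine release measured after 15-min incubation; released and residual extracted histamine determined fluorometrically on an AutoAnalyzer.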

Rattus norvegicus [2] = experiment: Inhibition of IgE-mediated passive cutaneous anaphylaxis (PCA) by 50% in rat dosed perorally; conditions: po
Rattus norvegicus [3] = species: Rattus norvegicus; experiment: Concentration required to inhibit antigen-induced release of histamine (AIR) by 50% from rat peritoneal mast cells (RMC) (in vitro); f = Stimulation of AIR; format: functional, cell-based; method in brief: as §1
Rattus norvegicus [4] = species: Rattus norvegicus; experiment: Concentration required to inhibit antigen-induced release of histamine (AIR) by 50% from rat peritoneal mast cells (RMC) (in vitro).; format: functional, cell-based; method in brief: as §1

Row | Compound | IC50 (Rattus norvegicus [1]) | ED50 (Rattus norvegicus [2]) | other results
1 | Cc1ccc2c(c1)nc(-c1nnc(O)o1)n2C | 6000 nM | 5 mg/kg | 
2 | Oc1nnc(-c2cc3ccccc3o2)o1 | 1500 nM | 2 mg/kg | 
3 | Cn1c(-c2n[nH]c(O)n2)nc2ccccc21 |  |  | I-50 (Rattus norvegicus [3]): Stimulation of AIR
4 | CCOC(=O)Cn1nc(-c2nc3ccccc3o2)oc1=O |  |  | I-50 (Rattus norvegicus [4]): Stimulation of AIR
5 | CC1=C(c2nnc(O)o2)Cc2ccccc21 |  | > 100 mg/kg | I-50 (Rattus norvegicus [4]): Stimulation of AIR
6 | CCOC(=O)c1ccc2oc(-c3nnc(O)o3)nc2c1 | 1000 nM |  | 
7 | Cc1cccc2oc(-c3nnc(O)o3)nc12 | 1000 nM |  | 
8 | Cn1c(-c2nnc(O)o2)nc2ccccc21 | 900 nM | 1 mg/kg | 
9 | Cc1ccc2nc(-c3nnc(O)o3)oc2c1 | 5000 nM | 2 mg/kg | 
10 | CCOC(=O)n1nc(-c2nc3ccc(C)cc3o2)oc1=O |  |  | I-50 (Rattus norvegicus [4]): Stimulation of AIR
11 | Oc1nnc(-c2cc3ccccc3[nH]2)o1 | 33000 nM |  | 
12 | COC(=O)c1cc(OC)c2oc(-c3nnc(O)o3)nc2c1 | 300 nM | 9 mg/kg | 
13 | Oc1nnc(-c2nc3ccccc3o2)o1 | 1200 nM | 3 mg/kg | 
14 | Oc1nnc(-c2nc3cc(Cl)ccc3o2)o1 | 350 nM | 16 mg/kg | 
15 | Cn1nc(-c2nc3ccccc3o2)oc1=O |  |  | I50 (Rattus norvegicus [3]): Stimulation of AIR
16 | CC(=O)n1nc(-c2nc3ccccc3n2C)oc1=O | 500 nM |  | 
17 | Oc1nnc(-c2cc3cc(Cl)ccc3[nH]2)o1 |  | 9 mg/kg | 
18 | Oc1nnc(-c2sc3ccccc3c2Cl)o1 | 200 nM | > 125 mg/kg | 
19 | CCOC(=O)n1nc(-c2nc3cc(C)ccc3n2C)oc1=O |  |  | I-50 (Rattus norvegicus [4]): Stimulation of AIR
20 | O=C(/C=C/c1ccccc1)n1nc(-c2nc3ccccc3o2)oc1=O | 15000 nM |  | 
21 | CCOC(=O)n1nc(-c2nc3ccccc3n2C)oc1=O |  |  | I-50 (Rattus norvegicus [4]): Stimulation of AIR
22 | Oc1n[nH]c(-c2nc3ccccc3o2)n1 | 60000 nM |  | 
23 | CCOC(=O)n1nc(-c2nc3ccccc3o2)oc1=O |  |  | I-50 (Rattus norvegicus [4]): Stimulation of AIR
24 | CC(=O)n1nc(-c2nc3ccccc3o2)oc1=O | 1400 nM |  | 
25 | Cc1ccc2oc(-c3nnc(O)o3)nc2c1 | 400 nM | 2 mg/kg | 
26 | O=C([O-])c1cc(=O)c2c(OCC(O)COc3cccc4oc(C(=O)[O-])cc(=O)c34)cccc2o1.[Na+].[Na+] [CROMOLYN SODIUM] | 3000 nM | 6 mg/kg | 
